This is a sample that favours compounds with a hit; in the whole collection about 3.6% have one here.
MITF TRPM1 HTS: activators of MITF-driven TRPM1 promoter activity in SK-MEL-5 cells. SK-MEL-5 TRPM1-promoter luciferase, 24 h; % of positive control, neutral wells = 0. activation, % at 12.5 µM. 300,000 tested, 0.75% active. AID 588334;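 active = mean activation of at least 80% with every replicate also reaching 80%; inconclusive = mean reaches 80% but some replicate falls short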;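 note: 0% = neutral control wells and 100% = parthenolide positive control wells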
Wnt act: activates Wnt/beta-catenin signaling in a reporter cell assay | activator, plate reader | activation, % at 9.35 µM | 300,000 tested, 1.2% active | AID 743398; in the data active = activation above about 30%, passing the limit was not always enough; inconclusive = no clear call, values can overlap the other calls;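 note: 0% = neutral control wells and 100% = positive control wells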
SR-BI DiI-HDL act: activators of SR-BI mediated HDL lipid uptake | activation, % at 12.5 µM | CHO ldlA[mSR-BI] cells, DiI-HDL uptake fluorescence, 3 h; 100 = double the neutral-control signal | 320,000 tested, 0.096% active;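 active = mean replicate activation of at least 60% and every replicate at or above 60%; inconclusive = mean or all-replicate condition met, but not both; inactive = mean below 60% and not all replicates reaching 60%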;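 note: 0% = median plate neutral-control signal and 100% = twice that signal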
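System: LDL receptor-deficient CHO ldlA cells overexpressing murine SR-BI | Timing: 3 h uptake period with compound, 37 °C | Medium: HEPES-buffered (25 mM, pH 7.4) F12 plus 0.5% BSA | Dosing: Single-point compound dose | Signal: Bottom-read fluorescence, 550/595 nm | Read-out: Retained DiI signal reflecting DiI-HDL uptake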
SR-BI HDL uptake: inhibitors of mouse SR-BI mediated HDL lipid uptake | inhibition, % at 12.5 µM | 320,000 tested, 0.96% active | AID 488896 | ldlA[mSR-BI] CHO cells, DiI-HDL uptake fluorescence, 3 h;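 active = mean replicate inhibition of at least 70% and a set share of replicates each scoring 70 or more; inconclusive = meets just one of the two criteria; inactive = fails both criteria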;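 note: 0% = median of neutral control wells and 100% = median of positive control wells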
Target sequence (Q61009 whole entry, looked up): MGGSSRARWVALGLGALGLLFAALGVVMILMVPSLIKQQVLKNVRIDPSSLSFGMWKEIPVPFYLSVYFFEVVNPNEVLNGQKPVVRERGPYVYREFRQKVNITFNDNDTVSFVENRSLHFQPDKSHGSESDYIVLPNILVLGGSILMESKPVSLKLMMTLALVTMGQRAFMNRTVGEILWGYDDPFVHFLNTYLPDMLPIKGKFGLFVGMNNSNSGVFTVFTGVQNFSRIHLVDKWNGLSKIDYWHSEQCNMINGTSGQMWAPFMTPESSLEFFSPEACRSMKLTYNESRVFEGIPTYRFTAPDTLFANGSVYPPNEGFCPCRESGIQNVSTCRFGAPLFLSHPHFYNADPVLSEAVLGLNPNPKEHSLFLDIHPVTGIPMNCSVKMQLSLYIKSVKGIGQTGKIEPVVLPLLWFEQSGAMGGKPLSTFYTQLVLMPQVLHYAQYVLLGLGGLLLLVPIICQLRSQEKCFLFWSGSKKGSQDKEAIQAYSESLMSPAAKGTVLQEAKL
HSF-1 act: increases HSF-1 driven luciferase reporter signal. NIH3T3-HGL HSF-1 luciferase reporter, MG132, 8 h; 100% = twice DMSO control signal. activation, % at 9 µM. 300,000 tested, 1.7% active. AID 504408;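 active = mean replicate activation of at least 50% with a set share of replicates each reaching 50%; inconclusive = only one of those two conditions met; inactive = mean below 50% and too few replicates reaching it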;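 note: 0% = median of the neutral control wells and 100% = twice that signal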
* marks the source's active call; other numbers are inactive results; ? = inconclusive; / = no result shown.

SMILES	MITF TRPM1 HTS	Wnt act	SR-BI DiI-HDL act	SR-BI HDL uptake	HSF-1 act
C/C(=N/NC(N)=S)c1cc2ccc(O)cc2oc1=O	10.5	3.6	-84.3	84.3*	-4.2
Cc1c(-n2cc(C(=O)c3cc(Cl)ccc3O)cc(C#N)c2=O)c(=O)n(-c2ccccc2)n1C	-4.4	-0.9	6.6	-6.6	0.6
O=C(NC(=O)c1ccccc1)Nc1ccccc1	2.7	35.5*	-19.0	19.0	46.1
CC(C)C[C@H](NC(=O)C1(c2ccccc2)CCN(C(=O)[C@H]2CSCN2C(=O)OC(C)(C)C)CC1)C(=O)O	3.9	-1.8	15.6	-15.6	-1.0
CC(C)c1cc(CN2C(C)COCC2C)cc(C(C)C)c1O (configuration not stated)	8.4	-4.8	-9.5	9.5	/
COc1ccc(NC(=O)CSc2nnc(Cn3cnc([N+](=O)[O-])n3)n2C)cc1	2.9	-5.4	12.1	-12.1	66.5*
O=C(Nc1ccc(Cl)cc1C(=O)c1ccccn1)c1ccccc1	/	-2.5	/	/	/
COCCNC(=O)C1CCCN(C(=O)COCc2ccccc2)CC1 (configuration not stated)	/	-2.5	/	/	/
C/C(=N/O)c1no[n+]([O-])c1/C(C)=N\O	/	37.9*	3.7	-3.7	32.6
Brc1ccccc1/C=N/Nc1ccccn1	35.5	22.2	11.5	-11.5	44.9
COc1ccccc1-c1cc(C(F)(F)F)nc(N2CCCC2)n1	-2.4	-2.2	-26.7	26.7	-2.6
N#CC1(NC(=O)COC(=O)C2CCN(S(=O)(=O)c3ccc4c(c3)OCCO4)CC2)CCCCC1	2.2	-2.6	13.2	-13.2	/
CCc1ccc(NC(=O)C(=O)c2ccccc2NC(C)=O)cc1	/	42.5*	14.4	-14.4	/
O=[N+]([O-])c1ccc(O)c(N=Cc2sc3ccccc3c2O)c1	1.3	-2.3	-124.5	124.5*	-45.2
CCc1cc2c(=O)c(-c3ccc4c(c3)OCO4)coc2c(CN(C)C)c1O	6.5	1.8	-79.4	79.4*	41.3
O=C(CCSc1ccccn1)Nc1ccc(Br)cc1	58.4	61.7*	5.8	-5.8	35.2
O=C(CCCCC(=O)NN=Cc1ccc2c(c1)CCC2)NN=Cc1ccc2c(c1)CCC2	/	-1.5	/	/	/
CN1CCN(/N=C/c2ccc(Br)cc2)CC1	94.7*	6.9	20.3	-20.3	4.3
COc1ccccc1-c1cnc(C(O)c2cc(C)c(OC)c(C)c2)[nH]1 (configuration not stated)	/	-1.6	/	/	/
COc1ccc(S(=O)(=O)N2CCOCC2)cc1OC	-6.6	0.4	11.8	-11.8	-6.9
COC(=O)Cn1c2ccccc2c2nc3ccccc3nc21	30.3	1.7	-98.3	98.3*	12.5
O=C(Nc1cccc2ccccc12)c1ccc([N+](=O)[O-])s1	-34.9	-3.3	-19.9	19.9	70.9*
O=C(CN1C(=O)CCC1=O)Nc1nc(-c2ccc3ccccc3c2)cs1	66.7	43.9*	-6.2	6.2	32.2
Cc1cccc(CS(=O)(=O)c2ncc(Cl)c(C(=O)NCc3ccccc3)n2)c1	-84.8	-0.6	8.5	-8.5	326.6*
COc1ccc(-c2cc(C(=O)Nc3cccc(S(=O)(=O)NCc4ccco4)c3)c3ccccc3n2)cc1OC	-10.6	-2.2	/	/	2.8
SMILES	MITF TRPM1 HTS	Wnt act	SR-BI DiI-HDL act	SR-BI HDL uptake	HSF-1 act
COc1ccc(NC(C)=O)cc1NC(=O)CSc1nnc(C2CCCCC2)n1N	-13.2	-0.1	12.3	-12.3	-1.1
CCN(CC)C(=O)c1cn(C)c(=O)c2cc(OC)c(OC)cc12	/	0.4	16.1	-16.1	0.1
CCC(=O)N1CCN(c2ccc(NC(=O)COc3ccccc3Cl)cc2)CC1	-6.6	0.2	-20.1	20.1	40.8
O=Cc1cccc(OC(=O)c2ccc(Cl)cc2Cl)c1	/	/	/	/	64.1*
O=C(c1ccco1)N1CCN(C(=O)C2CC2)CC1	-0.2	-5.6	67.1*	-67.1	-14.9
Nc1ncnc2c(C3OC(CO)C(O)C3O)c[nH]c12 (configuration not stated)	-99.0	-5.4	-2.8	2.8	90.8*
CCOc1ccc2nc(NC(=O)Nc3cccs3)sc2c1	58.6	-0.1	-39.8	39.8	79.6*
CC(=Nc1ccccc1)c1sc2ccccc2c1O	49.7	-1.3	-5.8	5.8	35.1
CC(C)=CC(=O)Nc1ccc(Cl)cc1	89.4*	44.8*	8.6	-8.6	50.9*
COc1ccccc1-c1cc(C(F)(F)F)nc(S(=O)(=O)CCCC(=O)NCc2ccc(F)cc2)n1	-88.8	5.0	2.8	-2.8	-79.7
CCS(=O)(=O)c1ccc2oc(Nc3ccccc3Cl)nc2c1	50.8	25.4	-13.3	13.3	33.5
CCOC(=O)c1ccc(NC(=O)c2cc3ccccc3o2)cc1	110.6*	/	-2.9	2.9	24.3
COc1ccccc1-c1cc(C(F)(F)F)nc(S(=O)(=O)CCCC(=O)Nc2cc(C)on2)n1	-95.6	/	5.0	-5.0	19.4
CCCCc1c(C)nc(Nc2ccc(OC)cc2)[nH]c1=O	28.3	/	60.3*	-60.3	14.3
O=C(CSc1n[nH]c(-c2ccccc2)n1)Nc1ccccc1O	-23.4	-0.3	10.1	-10.1	64.9*
COc1ccc(OCCN2CCC(C(=O)NC(c3ccc(F)cc3)c3ncccc3C)CC2)cc1 (configuration not stated)	/	-0.4	/	/	/
Cc1ccc(-c2nc3ncccn3c2Nc2ccccc2C)o1	0.8	2.7	-45.1	45.1	56.6*
CN(C)c1ccc(-c2nc3ccccn3c2/N=C/c2ccc(Br)cc2)cc1	8.2	9.0	-100.9	100.9*	24.2
Cc1cccc(OCC(=O)Nc2ccc(N3CCCC3)cc2)c1C	-8.0	/	-71.2	71.2*	5.3
N/C(=N\OC(=O)COc1ccccc1)c1ccccn1	49.5	48.1*	5.8	-5.8	32.7
NC(=O)c1nn(-c2ccccc2)nc1NC(=O)CN1CCCCC1	0.4	-0.9	-17.0	17.0	53.3*
CCN1CCN(C(=O)c2ccc3c(Cl)c4c(nc3c2)CCCC4)CC1	-0.5	1.3	12.6	-12.6	114.3*
COc1ccc(-c2c(C)nn3c(Cl)c(C)c(C)nc23)cc1	/	-1.9	-7.6	7.6	59.6*
O=C1NC(=O)C(Cc2ccc(O)cc2)N1 (configuration not stated)	8.2	4.5	19.0	-19.1	/
O=C(Nc1ccc(N2CCOCC2)c(S(=O)(=O)Nc2ccccc2Cl)c1)c1ccccc1	-10.6	-1.8	-7.1	7.1	/
Cc1cc(NC(=O)Nc2cc(C)nn2-c2ccccc2)n(-c2ccccc2)n1	6.3	/	-83.9	83.9*	5.2
Cc1cc(N(C)C)c(C#N)c(NCc2ccccc2)n1	25.1	/	-19.7	19.7	93.2*
O=[N+]([O-])c1ccccc1OCc1nc(-c2cccs2)no1	119.0*	8.4	-8.9	8.9	82.4*
Cc1cccc(-c2ncc(S(=O)(=O)C(C)(C)C)c(N)n2)c1	93.8*	34.6*	-10.0	10.0	45.4
